Source: PubChem (The Scripps Research Institute Molecular Screening Center)
CHRM4 agonist: human M4 muscarinic receptor agonists, primary screen, CHO-K1 cells, Fluo-8 calcium fluorescence | CHO-K1 hM4/Gqi5; vehicle 0%, full acetylcholine response 100% | AID 624127, 2012 | activation, % at 3 µM | 0.14% of 360,000 active | Muscarinic acetylcholine receptor M4 (Homo sapiens), P08173;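 active = activation above the run mean over all test wells plus 3 SD, cut at about 32% in these data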;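 also: peak over basal fluorescence ratio per well then scaled between controls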
Target sequence (P08173 whole entry, looked up): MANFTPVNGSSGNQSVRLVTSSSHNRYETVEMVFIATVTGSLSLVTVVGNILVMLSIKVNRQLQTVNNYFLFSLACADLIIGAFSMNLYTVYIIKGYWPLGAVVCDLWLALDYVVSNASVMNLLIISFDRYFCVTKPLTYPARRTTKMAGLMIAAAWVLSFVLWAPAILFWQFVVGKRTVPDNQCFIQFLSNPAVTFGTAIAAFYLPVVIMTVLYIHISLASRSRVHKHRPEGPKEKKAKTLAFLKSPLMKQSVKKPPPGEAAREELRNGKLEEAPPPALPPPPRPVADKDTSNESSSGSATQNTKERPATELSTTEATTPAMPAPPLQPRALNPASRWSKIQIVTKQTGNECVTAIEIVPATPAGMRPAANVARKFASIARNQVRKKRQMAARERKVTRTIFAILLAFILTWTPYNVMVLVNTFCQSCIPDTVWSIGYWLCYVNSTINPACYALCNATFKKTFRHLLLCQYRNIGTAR
CHRM5 PAM: human M5 muscarinic receptor positive allosteric modulators, primary screen, CHO-K1 cells, Fluo-8 calcium fluorescence. activation, % at 3 µM. Muscarinic acetylcholine receptor M5 (Homo sapiens), P08912. 0.3% of 360,000 active. CHO-K1 hM5, ACh EC20 PAM; 0% = ACh EC20, 100% = ACh EC100;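 active = activation above the run cutoff, the mean activation of all test compounds plus 3 SD, cut at about 18% in these data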
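Assay system: CHO-K1 hM5 cells. Also added: acetylcholine at EC20 concentration, added after compound. Dosing: 3 µM, single dose. Times: compound preincubation 140 s before EC20 acetylcholine addition. Signal: Fluo-8 calcium fluorescence. Measure: % activation relative to EC20 and EC100 ACh responses. Repeats: singlicate, one well per test compound.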
CHRM4 antagonist: human M4 muscarinic receptor antagonists, primary screen, CHO cells, Fluo-8 calcium fluorescence; inhibition, % at 3 µM; 0.73% of 360,000 active; CHO-hM4 cells, ACh EC80;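 active = inhibition above its plate's cutoff, the mean inhibition of sample wells plus 3 SD, cut at about 27% in these data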
CHRM5 agonist: human M5 muscarinic receptor agonists, primary screen, CHO-K1 cells, Fluo-8 calcium fluorescence. activation, % at 3 µM. 0.19% of 360,000 active. CHO-K1 hM5 cells; 0% DMSO wells, 100% maximal acetylcholine response;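 active = activation above the run's mean over test compounds plus 3 SD, cut at about 23% in these data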;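 also: signal is peak over basal fluorescence ratio across the kinetic read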
M4 PAM: human M4 muscarinic receptor positive allosteric modulators, primary screen, CHO-K1 cells, Fluo-8 calcium fluorescence; Muscarinic acetylcholine receptor M4 (Homo sapiens), P08173; CHO-K1 hM4/Gqi5, ACh EC20; 0% = ACh EC20, 100% = maximal ACh; activation, % at 3 µM; 0.4% of 360,000 active;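 active = activation above its plate's cutoff, the mean activation of sample wells plus 3 SD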
M5 antag: human M5 muscarinic receptor antagonists, primary screen, CHO cells, Fluo-8 calcium fluorescence | AID 624040, 2012 | Muscarinic acetylcholine receptor M5 (Homo sapiens), P08912 | 0.59% of 360,000 active | inhibition, % at 3 µM | CHO-hM5 cells, ACh EC80;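 active = inhibition above a per-plate cutoff, the mean of that plate's test compounds plus 3 SD, cut at about 27% in these data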
Hits are given with their value; 0 = inactive. In the library only some 1.8% were active in any assay of this set; here they are far more common.

SMILES	CHRM4 agonist	CHRM5 PAM	CHRM4 antagonist	CHRM5 agonist	M4 PAM	M5 antag
Cc1ccc(C)c(OCCC(=O)OCC(=O)NCCNC(=O)COC(=O)CCOc2cc(C)ccc2C)c1	0	0	38	0	0	34
Cc1cc(-c2ccccc2)n(-c2ccc(C(=O)N3CCN(c4ncccn4)CC3)cc2)n1	0	0	32	0	0	0
CC(Oc1ccc(F)cc1)c1ccnc2nc(/N=C/N(C)C)nn12 (stereo unspecified)	0	0	0	0	0	0
Cc1ccccc1C(=O)NNC(=O)CCC(=O)Nc1cccc(Cl)c1C	0	19.3	0	0	0	0
CCCOc1ccc(C(=O)CCC(=O)OCC(=O)N2CCN(S(=O)(=O)c3ccc(C)cc3C)CC2)cc1	0	0	0	0	0	0
Cc1ccc(/C(O)=C2\C(=O)C(=O)N(CCN(C)C)C2c2ccccc2F)cc1 (stereo unspecified)	0	0	0	0	0	0
CC(=NNC(=O)c1ccncc1)c1ccccc1O	0	0	0	0	0	0
C/C(CC(=O)Nc1cccnc1)=N\NC(=O)c1ccc([N+](=O)[O-])c(Cl)c1	0	0	0	0	0	0
COc1ccc(C(=O)NNC(=O)CSc2nnnn2C)cc1	0	19	0	0	0	0
COc1ccc(S(=O)(=O)N2CCC(C(=O)NCC(=O)Nc3c(C)cccc3C)CC2)cc1OC	0	0	0	0	25	0
O=C(OCc1ccccc1)N1CCN(C(c2ccnc3ccccc23)c2nnnn2-c2ccc3c(c2)OCCO3)CC1 (stereo unspecified)	0	0	0	0	0	0
O=C1NC(=S)N/C1=C\c1ccc(Oc2ccc(C(F)(F)F)cc2[N+](=O)[O-])c(Cl)c1	0	19.4	0	0	0	0
Cc1cc(C(=O)CN2C(=O)NC(C)(c3cc(F)ccc3F)C2=O)c(C)n1C1CC1 (stereo unspecified)	0	0	0	0	0	0
CC1=NN(C(=S)Nc2ccccc2)C(C)(C)C1	0	18.8	0	0	0	0
CN(C)CCC(=O)N1c2ccccc2Sc2ccc(C(F)(F)F)cc21	0	0	98.8	0	0	100.2
COc1ccc(CC(=O)NC(C)c2nnc(SCCC(=O)Nc3ccccc3)n2C)cc1 (stereo unspecified)	0	18	0	0	0	0
CCOC(=O)C1CCN(C(=O)C(=O)Nc2ccc3nc4n(c(=O)c3c2)CCCCC4)CC1	0	0	0	0	0	0
COC(=O)CCCn1cc(CN2CC(N3CCN(C)CC3)CS2(=O)=O)nn1 (stereo unspecified)	0	0	0	0	0	0
Cc1ccc2c(c1)C(c1ccc(F)cc1)N(C(=O)c1ccccc1Br)CC(=O)N2 (stereo unspecified)	0	0	66	0	0	0
Cc1ccccc1C(C)NC(=O)COC(=O)Cn1cc(C(F)(F)F)ccc1=O (stereo unspecified)	0	0	0	0	0	0
CC(C)NC(=O)CN1CCN(C(=O)c2ccc3oc(CCCc4ccccc4)nc3c2)CC1	0	0	0	0	23	0
COC(=O)c1ccc(/C=C/C(=O)OCC(=O)Nc2sccc2C(N)=O)cc1	0	0	45.3	0	0	27.0
CC(C)(C)c1ccc2cc(F)cc(F)c2n1	0	0	0	0	0	0
CCCCCn1c(CNC(=O)CC)nc2ccccc21	0	0	0	43.2	0	0
Nc1c(C(=O)CSc2nccn2-c2ccc(Cl)cc2)c(=O)[nH]c(=O)n1C1CC1	0	18.5	0	0	0	0
SMILES	CHRM4 agonist	CHRM5 PAM	CHRM4 antagonist	CHRM5 agonist	M4 PAM	M5 antag
CC(C)n1ncc2c(C(=O)NCc3cccnc3)cc(C3CC3)nc21	0	0	0	0	0	0
Cc1ccn2c(=O)c(NC(=O)c3ccc(Br)o3)c(C)nc2c1	0	0	0	0	23	0
Cc1nn(CCCC(=O)Nc2cccnc2Cl)c(C)c1[N+](=O)[O-]	0	0	29	0	0	0
Cc1cc(C)cc(OCC(=O)Nc2ccc(N3CCN(C(=O)c4ccco4)CC3)cc2)c1	0	0	32.1	0	0	0
C#CCOCCOCCOCCNc1nc(N2CCN(C(=O)CCCCCCCCCCNC(=O)[C@@H](CCSC)n3cc(CCO)nn3)CC2)nc(N2CCN(C(=O)CCCCCCCCCCNC(=O)[C@@H]([C@H](C)O)n3cc(C)nn3)CC2)n1	0	0	0	0	0	27.3
O=C(Nc1ccc(O)c(-c2nc3ccccc3s2)c1)C1=COCCO1	0	0	79	0	0	0
CCN(CC)CCN1C(=O)/C(=C\c2ccc(Cl)c([N+](=O)[O-])c2)SC1=Nc1ccc(OC)cc1	0	0	0	0	0	29.8
COC(=O)NNC(=O)c1ccc(Cl)cc1Cl	0	0	0	0	0	0
CN(C)c1ccc(/C=C/c2ccc3ccccc3[n+]2C)cc1	0	0	0	0	0	0
CCOC(=O)c1ccc(NC(=S)NCCc2ccccc2F)cc1	0	0	28.6	0	0	29.9
Cc1ccc(S(=O)(=O)Oc2ccc(/C=C(/NC(=O)c3ccccc3)C(=O)Nc3ccccc3)cc2)cc1	0	0	28.1	0	0	0
CC1(Oc2cccc(F)c2)CCN(Cc2csc3ccccc23)C1 (stereo unspecified)	0	0	0	0	0	0
C(#CCN1CCCC1)CC(c1ccccc1)c1ccccc1	0	0	69.2	0	0	74.5
N#C/C(=C/c1ccc(N2CCCCCC2)o1)c1ccc(Cl)cc1	0	0	26.5	0	0	0
O=C1C=CC(=Nc2ccc3c(c2)Cc2ccccc2-3)O1	0	0	0	0	0	0
CNC(=S)Nc1ccc(N2CCN(c3ccc(C(F)(F)F)cn3)CC2)nc1	0	0	0	0	0	0
N/C(=N\OC(=O)c1ccccc1F)c1cccc([N+](=O)[O-])c1	0	0	0	0	0	0
CCCCCCCCNc1ncnc2ccccc12	0	0	27	0	0	43
COC(=O)c1c(N)[nH]c(C(=O)c2ccccc2)c1-c1ccccc1Br	0	0	0	0	0	0
Cc1cc(C)n(-c2nc(NC(C)(C)C)nc(NC(C)(C)C)n2)n1	0	0	0	0	0	0
COc1ccc(C(=O)N/N=C/c2cc(Br)ccc2O)cc1OC	0	0	0	0	0	0
C=C1c2ccccc2NC(=O)N1c1ccc(C)cc1	0	0	0	0	0	0
O=C(c1ccccc1Cl)N1N=C(c2cccs2)CC1c1cccc(O)c1 (stereo unspecified)	0	0	0	0	0	0
Cc1nn(Cc2c(Cl)cccc2Cl)c(C)c1NC(=O)CCCn1nc(C)c([N+](=O)[O-])c1C	0	0	0	0	0	0
